# Experimental data reported in ChEMBL document CHEMBL1165980, “Synthesis and structure-activity relationship study of novel cytotoxic carbamate and N-acylheterocyclic bearing derivatives of betulin and betulinic acid” (Bioorg Med Chem, 2010).
# The source made the active and inactive calls. The calls are words filed in the database; no cut-off is given here.
# Experiments:
# Jurkat = assay: Cytotoxicity against human Jurkat cells after 72 hrs by XTT assay; type: functional, cell-based
# Outline: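 Exponentially growing Jurkat cells (RPMI 1640, 10% heat-inactivated FBS, 1% P/S, 2 mM glutamine) seeded at 5.5 × 10³ cells/well. Exposed to ten serial threefold dilutions of compound or DMSO vehicle in medium, triplicate wells, 72 h. XTT labeling mixture then added for 4 h at 37 °C, A450 read. IC50 by non-linear regression; mean ± SD of at least three experiments.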
# HT-29 = assay: Cytotoxicity against human HT-29 cells after 72 hrs by MTT assay; type: functional, cell-based; settings: HT-29, 72 h
# Outline: (§1)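 Exponentially growing cells seeded at 1–8 × 10³ cells/well and left 24 h. Medium then replaced with medium holding compound in DMSO (final DMSO <0.1%), ten serial threefold dilutions, or DMSO alone. Triplicate wells, 72 h exposure. MTT added, 1 h at 37 °C, formazan dissolved in DMSO, A550 read. IC50 by non-linear regression; mean ± SD of at least three experiments.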
# HepG2 = assay: Cytotoxicity against human HepG2 cells after 72 hrs by MTT assay; type: functional, cell-based; settings: HepG2, 72 h; outline: as §1
# HeLa = assay: Cytotoxicity against human HeLa cells after 72 hrs by MTT assay; type: functional, cell-based; outline: as §1
# [1] = molecular target: T1, DNA topoisomerase 1 (Homo sapiens) (UniProt P11387); assay: Inhibition of DNA topoisomerase 1-mediated relaxation of supercoiled plasmid DNA at 100 uM after 3 hrs by gel electrophoresis
# T1 sequence (whole entry): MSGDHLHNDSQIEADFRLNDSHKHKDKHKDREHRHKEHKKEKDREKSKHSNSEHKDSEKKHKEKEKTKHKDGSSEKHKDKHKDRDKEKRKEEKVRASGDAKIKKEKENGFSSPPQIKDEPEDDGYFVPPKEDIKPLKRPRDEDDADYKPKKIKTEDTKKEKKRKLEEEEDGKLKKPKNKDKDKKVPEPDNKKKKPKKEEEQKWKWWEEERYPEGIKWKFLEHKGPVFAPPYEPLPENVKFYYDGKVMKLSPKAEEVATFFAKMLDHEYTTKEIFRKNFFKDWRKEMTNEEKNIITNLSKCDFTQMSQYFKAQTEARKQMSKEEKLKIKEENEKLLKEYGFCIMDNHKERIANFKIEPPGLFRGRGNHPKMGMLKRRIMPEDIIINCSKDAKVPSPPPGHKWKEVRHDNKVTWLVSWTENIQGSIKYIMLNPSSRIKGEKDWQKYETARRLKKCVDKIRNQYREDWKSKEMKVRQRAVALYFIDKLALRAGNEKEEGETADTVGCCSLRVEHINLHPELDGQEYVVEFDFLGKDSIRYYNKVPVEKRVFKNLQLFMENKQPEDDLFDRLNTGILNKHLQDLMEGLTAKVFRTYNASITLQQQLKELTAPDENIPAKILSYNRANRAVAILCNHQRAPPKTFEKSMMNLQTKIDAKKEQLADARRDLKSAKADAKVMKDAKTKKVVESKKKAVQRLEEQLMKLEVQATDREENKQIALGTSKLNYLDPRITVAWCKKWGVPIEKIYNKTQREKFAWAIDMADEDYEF
# Outline: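 Topoisomerase I kit assay. Compound at 100 µM final with 0.5% DMSO. Started with 5 U topo I, run 30 min at 37 °C, stopped with 1% SDS. Products resolved on 1% agarose in TAE at 80 V for 3 h, ethidium-stained. Inhibition scored 0 to 3+.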
# PC-3 [2] = assay: Ratio of betulinic acid IC50 to compound IC50 for human PC3 cells; type: functional
# BJ [3] = assay: Selectivity ratio of IC50 for human BJ cells to IC50 for human PC3 cells
# BJ [4] = assay: Cytotoxicity against human BJ cells after 72 hrs by MTT assay; type: cell-based; outline: as §1
# PC-3 [5] = assay: Cytotoxicity against human PC3 cells after 72 hrs by MTT assay; type: functional, cell-based; settings: PC-3, 72 h; outline: as §1
# [6] = in the assay text read “after 30 mins” for “after 3 hrs”
Compound,"inhibition [1, 6]",inhibition [1],IC50 (Jurkat) [µM],IC50 (HT-29) [µM],IC50 (HepG2) [µM],IC50 (HeLa) [µM],Ratio IC50 (PC-3 [2]),Ratio IC50 (BJ [3]),IC50 (BJ [4]) [µM],IC50 (PC-3 [5]) [µM]
C=C(C)[C@@H]1CC[C@]2(COC(C)=O)CC[C@]3(C)[C@H](CC[C@@H]4[C@@]5(C)CC[C@H](OC(=O)n6ccnc6C)C(C)(C)[C@@H]5CC[C@]43C)[C@@H]12,,,> 30,> 30,> 30,> 30,,,,
C=C(C)[C@@H]1CC[C@]2(COC(=O)n3ccnc3C)CC[C@]3(C)[C@H](CC[C@@H]4[C@@]5(C)CC[C@H](OC(C)=O)C(C)(C)[C@@H]5CC[C@]43C)[C@@H]12,,,> 30,> 30,> 30,> 30,,,,
C=C(C)[C@@H]1CC[C@]2(COC(=O)n3cncn3)CC[C@]3(C)[C@H](CC[C@@H]4[C@@]5(C)CC[C@H](OC(C)=O)C(C)(C)[C@@H]5CC[C@]43C)[C@@H]12,,,,> 30,,,,,,> 30
C=C(C)[C@@H]1CC[C@]2(COC(=O)n3cncn3)CC[C@]3(C)[C@H](CC[C@@H]4[C@@]5(C)CC[C@H](O)C(C)(C)[C@@H]5CC[C@]43C)[C@@H]12,,inactive,,7.6,,,,,,4.7
C=C(C)[C@@H]1CC[C@]2(CO)CC[C@]3(C)[C@H](CC[C@@H]4[C@@]5(C)CC[C@H](OC(=O)n6cncn6)C(C)(C)[C@@H]5CC[C@]43C)[C@@H]12,Active,,12.2,4.9,7.3,6.9,,15,39.4,2.1
C=C(C)[C@@H]1CC[C@]2(C(=O)O)CC[C@]3(C)[C@H](CC[C@@H]4[C@@]5(C)CC[C@H](O)C(C)(C)[C@@H]5CC[C@]43C)[C@@H]12 [BETULINIC ACID],,,26.9,12.8,36.4,26,,,,21.5
C=C(COC)[C@@H]1CC[C@]2(COC(=O)n3cncn3)CC[C@]3(C)[C@H](CC[C@@H]4[C@@]5(C)CC[C@H](OC(=O)n6cncn6)C(C)(C)[C@@H]5CC[C@]43C)[C@@H]12,,inactive,,12.3,,,,,,6.4
C=C(C)[C@@H]1CC[C@]2(C(=O)n3cncn3)CC[C@]3(C)[C@H](CC[C@@H]4[C@@]5(C)CC[C@H](OC(=O)n6cncn6)C(C)(C)[C@@H]5CC[C@]43C)[C@@H]12,,Active,11.6,1.9,6.8,4.1,19,15,19.4,1.1
C=C(C)[C@@H]1CC[C@]2(COC(C)=O)CC[C@]3(C)[C@H](CC[C@@H]4[C@@]5(C)CC[C@H](OC(=O)n6cncn6)C(C)(C)[C@@H]5CC[C@]43C)[C@@H]12,,,,> 30,,,,,,> 30
C=C(C)[C@@H]1CC[C@]2(COC(=O)n3cncn3)CC[C@]3(C)[C@H](CC[C@@H]4[C@@]5(C)CC[C@H](OC(=O)n6cncn6)C(C)(C)[C@@H]5CC[C@]43C)[C@@H]12,,inactive,,17.5,,,,,,7.9
C=C(COC)[C@@H]1CC[C@]2(COC(=O)n3cncn3)CC[C@]3(C)[C@H](CC[C@@H]4[C@@]5(C)CC[C@H](O)C(C)(C)[C@@H]5CC[C@]43C)[C@@H]12,,Active,9.5,5.8,9.1,24.3,,15,46.6,2.6

# Now from value to compound, other results behind:
"inhibition [1, 6]",inhibition [1],Compound,IC50 (Jurkat) [µM],IC50 (HT-29) [µM],IC50 (HepG2) [µM],IC50 (HeLa) [µM],Ratio IC50 (PC-3 [2]),Ratio IC50 (BJ [3]),IC50 (BJ [4]) [µM],IC50 (PC-3 [5]) [µM]
inactive,,C=C(C)[C@@H]1CC[C@]2(C(=O)n3ccnc3C)CC[C@]3(C)[C@H](CC[C@@H]4[C@@]5(C)C=CC(=O)C(C)(C)[C@@H]5CC[C@]43C)[C@@H]12,12.5,9,6.8,10.6,,,,
Active,,C=C(C)[C@@H]1CC[C@]2(C(=O)n3cncn3)CC[C@]3(C)[C@H](CC[C@@H]4[C@@]5(C)C=C(O)C(=O)C(C)(C)[C@@H]5CC[C@]43C)[C@@H]12,10.5,3.3,7.4,5.4,12,15,27.9,1.8
Active,,Cc1nccn1C(=O)OC[C@]12CC[C@@H]([C@@H](C)C=O)C1[C@H]1CC[C@@H]3[C@@]4(C)CC[C@H](O)C(C)(C)[C@@H]4CC[C@@]3(C)[C@]1(C)CC2 (stereo partly drawn),21.3,15.8,14.3,16.6,,,,
,inactive,C=C(C)[C@@H]1CC[C@]2(C(=O)n3ccnc3C)CC[C@]3(C)[C@H](CC[C@@H]4[C@@]5(C)CCC(=O)C(C)(C)[C@@H]5CC[C@]43C)[C@@H]12,5.3,4.7,5.5,4.2,,,48.4,
inactive,,C=C(COC)[C@@H]1CC[C@]2(COC(=O)n3ccnc3C)CC[C@]3(C)[C@H](CC[C@@H]4[C@@]5(C)CC[C@H](OC(=O)n6ccnc6C)C(C)(C)[C@@H]5CC[C@]43C)[C@@H]12,> 30,> 30,28.2,13.4,,,,
inactive,,C=C(C)[C@@H]1CC[C@]2(COC(=O)n3ccnc3C)CC[C@]3(C)[C@H](CC[C@@H]4[C@@]5(C)CC[C@H](O)C(C)(C)[C@@H]5CC[C@]43C)[C@@H]12,15.8,16.2,36.4,11,,,,
Active,,C=C(C)[C@@H]1CC[C@]2(C(=O)O)CC[C@]3(C)[C@H](CC[C@@H]4[C@@]5(C)C=C(OC(=O)n6ccnc6C)C(=O)C(C)(C)[C@@H]5CC[C@]43C)[C@@H]12,9.4,5.9,4.7,6.4,,,37.2,
,Active,C=C(C)[C@@H]1CC[C@]2(C(=O)O)CC[C@]3(C)[C@H](CC[C@@H]4[C@@]5(C)CC[C@H](OC(=O)n6ccnc6C)C(C)(C)[C@@H]5CC[C@]43C)[C@@H]12,6.1,5.7,7.3,7.5,,,41.3,
inactive,,C=C(C)[C@@H]1CC[C@]2(COC(=O)n3ccnc3C)CC[C@]3(C)[C@H](CC[C@@H]4[C@@]5(C)CC[C@H](OC(=O)n6ccnc6C)C(C)(C)[C@@H]5CC[C@]43C)[C@@H]12,> 30,> 30,> 30,> 30,,,,
inactive,,C=C(COC)[C@@H]1CC[C@]2(COC(=O)n3ccnc3C)CC[C@]3(C)[C@H](CC[C@@H]4[C@@]5(C)CC[C@H](O)C(C)(C)[C@@H]5CC[C@]43C)[C@@H]12,24.8,10.4,14.4,8.9,,,,
